This note sets out measurements from PubChem BioAssay.

The target in assay [1] is Pantothenate synthetase (Mycobacterium tuberculosis (strain ATCC 25618 / H37Rv)) (UniProt P9WIL5). As to the kind of experiment: Coupled enzyme confirmation of inhibitors against recombinant Mtb PanC (AID 375; call rule not given here;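 further: 0% = full reaction with vehicle and 100% = no enzyme background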). The following applies: coupled enzyme assay; at 10 µM, stronger effect = higher value.
Assay [2] is described as follows: Her2 expression decrease, cell viability multiplex – SKBR3 breast tumor cells, AlphaScreen, ATP viability, primary screen (AID 461;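 active means Her2 level under about 52% in both replicate screens, with viability over 70% of control, limit read from the data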;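 on Her2 level: lower value means less Her2 protein in the cells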;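 on viability: percent of carrier control wells set as 100% viability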). The following applies: SKBR3 Her2 protein level, 18-24 h, measured here: SKBR3 viability, ATP luminescence, at 10 µM.
Assay [3] deals with Receptor tyrosine-protein kinase erbB-2 (Homo sapiens) (UniProt P04626). The description is as above. Conditions: 18-24 h, at 10 µM, stronger effect = lower value.
Assay [4] can be described thus: reduced viability of SK-BR-3 breast cancer cells – cell-based, 24 h, human, pilot screen (AID 572;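 active means viability at or below 10% of carrier control in both of two separate runs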;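 further: compound exposure lasted between 18 and 24 h rather than exactly 24 h; 100% = carrier-treated control wells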). Conditions: SK-BR-3 viability, CellTiter-Glo luminescence, at 10 µM, stronger effect = lower value. Background: ATP-based viability assays read luminescence as a measure of living cells.
Assay [5] in a line: HUVEC growth inhibition – cell-based, human, primary screen (AID 575).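 Further: 100% = median of untreated cell wells with 0.1% DMSO on each plate.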 The following applies: HUVEC proliferation, CellTiter-Glo luminescence, 72 h; at 10 µM; stronger effect = lower value. An outline of the steps:
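Test system – primary HUVEC, no more than 12 passages · Dosing – one dose, 10 µM final, 0.1% DMSO · Times – 72 h treatment at 37 °C · Measured by – ATP-based CellTiter-Glo luminescent read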

A short description of assay [6]: H69AR cell proliferation blockers – human, duplicate replicates, primary screen (AID 580;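 active means viability at or under a set limit in both replicates, limit being median viability minus 3 SD, cut at about 48% in these data, passing the limit was not always enough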;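 further: 100% = mean luminescence of untreated wells and 0% = no signal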). Conditions: H69AR lung tumor cells viability, ATP luminescence, 72 h; at 10 µM; stronger effect = lower value.
Assay [7] can be described thus: MRP1 drug-resistance reversers in H69AR cells – cell-based, doxorubicin co-treatment, pilot screen (AID 601;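 active means viability loss from added drug above about 55%, and viability with drug at most 40%, in both replicates, limit read from the data, passing the limit was not always enough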). The following applies: CellTiter-Glo, 72 h, at 10 µM; for differential viability (reversal): stronger effect = higher value.
Assay [8] can be described thus: yeast transport mutant growth inhibition pilot in 384-well plates, post-Golgi transport modulator project (AID 636; in the data active means inhibition above about 31%). Conditions: absorbance 615 nm, about 18 h, stronger effect = higher value.
Assay [9] can be described thus: growth suppression of yeast trafficking mutant, preliminary HTS, modulators of trafficking downstream of Golgi apparatus project, 1536-format plate, OD 615 nm (AID 637; in the data active means inhibition above about 30%). The following applies: yeast transport mutant growth, absorbance 615 nm, 18 h; stronger effect = higher value.
Setting [10] is: H69AR cells + 2 uM doxorubicin, measured here: viability with 2 uM doxorubicin, stronger effect = lower value.
The mark [11] stands for this setting: H69AR cells, compound alone cytotoxicity.

The source made the active and inactive calls.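 How the source made its calls, unless noted: active means viability at or below 30% in both replicate assays; inconclusive means viability at or below 30% in just one of the two assays; inactive means the rest.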

Chain of Pantothenate synthetase (Mycobacterium tuberculosis (strain ATCC 25618 / H37Rv)) (P9WIL5 whole entry, looked up): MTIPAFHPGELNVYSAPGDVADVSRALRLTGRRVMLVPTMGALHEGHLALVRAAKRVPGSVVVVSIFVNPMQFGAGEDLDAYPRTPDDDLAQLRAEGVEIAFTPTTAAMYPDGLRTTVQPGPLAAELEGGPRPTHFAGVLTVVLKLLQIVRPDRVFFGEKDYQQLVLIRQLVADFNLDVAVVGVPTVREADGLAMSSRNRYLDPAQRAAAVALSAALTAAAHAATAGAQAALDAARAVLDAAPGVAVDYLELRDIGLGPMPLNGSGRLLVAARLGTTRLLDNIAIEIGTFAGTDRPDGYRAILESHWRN
Chain of Receptor tyrosine-protein kinase erbB-2 (Homo sapiens) (P04626 whole entry, looked up): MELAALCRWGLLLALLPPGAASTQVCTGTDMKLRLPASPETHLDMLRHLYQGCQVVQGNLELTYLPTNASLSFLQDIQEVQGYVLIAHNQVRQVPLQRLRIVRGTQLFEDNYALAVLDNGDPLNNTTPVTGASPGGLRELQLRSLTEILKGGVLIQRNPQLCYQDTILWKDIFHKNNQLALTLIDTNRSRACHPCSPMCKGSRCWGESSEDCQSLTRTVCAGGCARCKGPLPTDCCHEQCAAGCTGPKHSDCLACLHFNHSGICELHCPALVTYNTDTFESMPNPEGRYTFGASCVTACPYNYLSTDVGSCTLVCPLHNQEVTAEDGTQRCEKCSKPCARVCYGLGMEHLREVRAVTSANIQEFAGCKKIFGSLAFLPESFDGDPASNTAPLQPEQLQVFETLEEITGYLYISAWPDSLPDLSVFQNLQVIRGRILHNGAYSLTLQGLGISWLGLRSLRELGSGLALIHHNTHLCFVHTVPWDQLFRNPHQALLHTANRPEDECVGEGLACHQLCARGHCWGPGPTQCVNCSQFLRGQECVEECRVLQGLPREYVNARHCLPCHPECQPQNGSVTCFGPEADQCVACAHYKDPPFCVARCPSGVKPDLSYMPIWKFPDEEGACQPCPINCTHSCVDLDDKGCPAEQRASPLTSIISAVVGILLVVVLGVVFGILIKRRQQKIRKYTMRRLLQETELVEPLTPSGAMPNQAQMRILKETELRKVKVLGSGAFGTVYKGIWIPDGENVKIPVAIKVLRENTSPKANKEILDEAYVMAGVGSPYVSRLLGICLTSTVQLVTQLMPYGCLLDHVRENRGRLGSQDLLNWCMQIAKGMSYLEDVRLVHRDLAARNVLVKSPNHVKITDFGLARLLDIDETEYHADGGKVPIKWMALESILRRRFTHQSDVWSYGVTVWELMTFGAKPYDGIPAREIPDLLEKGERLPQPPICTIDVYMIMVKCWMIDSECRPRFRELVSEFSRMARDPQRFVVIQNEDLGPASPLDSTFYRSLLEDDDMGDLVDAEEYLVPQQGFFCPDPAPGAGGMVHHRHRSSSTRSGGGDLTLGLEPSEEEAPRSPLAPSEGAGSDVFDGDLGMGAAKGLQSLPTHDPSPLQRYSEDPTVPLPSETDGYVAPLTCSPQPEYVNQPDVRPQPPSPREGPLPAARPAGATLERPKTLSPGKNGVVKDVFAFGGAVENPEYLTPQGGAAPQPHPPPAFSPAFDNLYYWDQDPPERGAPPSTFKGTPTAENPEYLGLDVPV

By inhibition is commonly meant the relative decrease from the control value, in per cent. In general, viability refers to a read-out of living cells in per cent, often relative to untreated cells. Turning to `Oc1ccc(C2NCc3ccccc3-n3cccc32)cc1Cl` (stereo not drawn), the inhibition in assay [1] was 0% (inactive); in [8], -6.18% (inactive); in [9] it was -3.17% (inactive). The viability is 98.5% in assay [2]; 98.5% (inactive) in assay [4]; 112% (inactive) in assay [5]; 83.8% (inactive) in assay [6]; 82.7% in assay [7] (setting [10]); 83.8% in assay [7] (setting [11]). Further, the Her2 level in [3] was 74.5% (inactive). The differential viability (reversal) in assay [7] (H69AR cells + 2 uM doxorubicin) is 1.1% (inactive).

As to `COc1ccc(N2CCN(CCCN)CC2)cc1`, the figures for the inhibition in assay [1], in assay [8] and in assay [9] were 0% (inactive), -0.91% (inactive) and -1.27% (inactive), respectively. Moreover, the viability in assay [2] is 94.5%; in [4], 94.5% (inactive); in assay [5] it was 72.6% (inactive); in [6] it was 81.5% (inactive); in [7] (setting [10]), 77.7%; in assay [7] (setting [11]), 81.5%. For the same compound, the Her2 level in [3] is 88% (inactive). The differential viability (reversal) in assay [7] (H69AR cells + 2 uM doxorubicin) is 3.81% (inactive).

Regarding `COc1ccc(S(=O)(=O)NC(CC(=O)N2CCC3(CC2)OCCO3)c2ccco2)cc1` (stereo not drawn), the values for the inhibition in assay [1], in [8] and in [9] were 0% (inactive), -8.77% (inactive) and -0.48% (inactive), respectively. For the same compound, the viability in assay [2] is 134%; in assay [4] it was 134% (inactive); in assay [5] it was 101% (inactive); in [6] it was 93.9% (inactive); in assay [7] (setting [10]), 88%; in assay [7] (setting [11]) it was 93.9%. Also, the Her2 level in assay [3] is 106% (inactive). Also, the differential viability (reversal) in assay [7] (H69AR cells + 2 uM doxorubicin) is 5.91% (inactive).

For `Cc1oc2ccc(OC(=O)N(C)C)cc2c1C(=O)OC(C)C`, the inhibition in assay [1] is 0% (inactive); in assay [8], -3.24% (inactive); in [9] it was 10.2% (inactive). In addition, the viability in assay [2] is 96%; in assay [4], 96% (inactive); in [5] it was 92.4% (inactive); in assay [6] it was 107% (inactive); in assay [7] (setting [10]), 95.8%; in assay [7] (setting [11]), 107%. Besides, the Her2 level in [3] was 87.5% (inactive). Further, the differential viability (reversal) in [7] (H69AR cells + 2 uM doxorubicin) was 11.3% (inactive).

In the case of `COc1ccccc1-n1c(O)c(C=NCc2ccc3c(c2)OCO3)c(=O)[nH]c1=O`, the inhibition in [1] is 7% (inactive); in assay [8], -2.43% (inactive); in [9], -0.48% (inactive). For the same compound, the viability was 93.5% in assay [2]; 93.5% (inactive) in assay [4]; 81.3% (inactive) in assay [5]; 91.8% (inactive) in assay [6]; 88.3% in assay [7] (setting [10]); 91.8% in [7] (setting [11]). In addition, the Her2 level in [3] was 91.5% (inactive). Also, the differential viability (reversal) in assay [7] (H69AR cells + 2 uM doxorubicin) was 3.46% (inactive).

Consider `O=C(C1CCCN(S(=O)(=O)c2cccc3nsnc23)C1)N1CCC2(CC1)OCCO2` (stereo not drawn), for which the inhibition in [1] is 0% (inactive); in assay [8] it was -5% (inactive); in assay [9] it was 1.33% (inactive). For the same compound, the viability in [2] is 97%; in assay [4], 97% (inactive); in assay [5], 100% (inactive); in assay [6] it was 81.6% (inactive); in assay [7] (setting [10]), 98.5%; in [7] (setting [11]), 81.6%. Also, the Her2 level in [3] is 100% (inactive). In addition, in assay [7] (H69AR cells + 2 uM doxorubicin), the differential viability (reversal) is -16.9% (inactive).

Take `CCOP(=S)(OCC)c1ccc(N(C)C)cc1`: the inhibition in assay [1] is 0% (inactive); in [8], 4.29% (inactive); in assay [9] it was -12.1% (inactive). Further, the viability in assay [2] is 92.5%; in assay [4] it was 92.5% (inactive); in assay [5], 93.6% (inactive); in assay [6], 78.3% (inactive); in assay [7] (setting [10]), 87.5%; in [7] (setting [11]) it was 78.3%. Besides, in assay [3], the Her2 level was 104% (inactive). For the same compound, the differential viability (reversal) in assay [7] (H69AR cells + 2 uM doxorubicin) was -9.22% (inactive).

`CCCCn1c(O)c(C(C)=Nc2cccc(C(=O)O)c2)c(=O)[nH]c1=O`: the inhibition in assay [1] was 0% (inactive); in assay [8], -2.11% (inactive); in [9], 9.02% (inactive). Also, the viability in [2] was 108%; in assay [4], 108% (inactive); in assay [5], 89.4% (inactive); in [6] it was 105% (inactive); in assay [7] (setting [10]), 100%; in assay [7] (setting [11]) it was 105%. For the same compound, the Her2 level in assay [3] was 106% (inactive). The differential viability (reversal) in [7] (H69AR cells + 2 uM doxorubicin) was 4.39% (inactive).

As to `C(#CCN1CCOCC1)COCC#Cc1ccccc1`, the figures for the inhibition in [1], in [8] and in assay [9] were 0% (inactive), -5.41% (inactive) and 1.11% (inactive), respectively. Besides, the viability in assay [2] is 92.5%; in [4], 92.5% (inactive); in [5] it was 91.4% (inactive); in [6], 101% (inactive); in assay [7] (setting [10]), 85.3%; in [7] (setting [11]), 101%. Further, the Her2 level in [3] is 85.5% (inactive). In addition, the differential viability (reversal) in [7] (H69AR cells + 2 uM doxorubicin) is 15.2% (inactive).

Take `O=C1C2CCCN2C(c2ccc(Cl)c(Cl)c2)N1c1ccccn1` (stereo not drawn): the inhibition was 0% (inactive) in assay [1], -4.08% (inactive) in assay [8] and 1.77% (inactive) in [9]. Moreover, the viability in assay [2] was 128%; in assay [4] it was 128% (inactive); in [5], 107% (inactive); in assay [6] it was 97.4% (inactive); in assay [7] (setting [10]), 86%; in assay [7] (setting [11]) it was 97.4%. For the same compound, in assay [3], the Her2 level was 102% (inactive). Besides, the differential viability (reversal) in assay [7] (H69AR cells + 2 uM doxorubicin) was 11.4% (inactive).

As to `c1ccc(C2CC3CC(c4ccco4)N2O3)cc1` (stereo not drawn), the inhibition is 0% (inactive) in [1], -0.4% (inactive) in assay [8] and -7.74% (inactive) in assay [9]. The viability in [2] is 93%; in assay [4] it was 93% (inactive); in [5], 82.8% (inactive); in [6], 113% (inactive); in assay [7] (setting [10]), 90.9%; in assay [7] (setting [11]), 113%. Besides, the Her2 level in assay [3] is 89.5% (inactive). For the same compound, the differential viability (reversal) in assay [7] (H69AR cells + 2 uM doxorubicin) is 22.5% (inactive).

For `Cn1c(=O)cc(OCC(=O)N2CCN(C3CCCCC3)CC2)c2ccccc21`, the inhibition in [1] was 0% (inactive); in [8], -1.47% (inactive); in assay [9], -1.15% (inactive). Further, the viability in assay [2] was 87%; in [4], 87% (inactive); in assay [5], 82% (inactive); in assay [6], 85.2% (inactive); in [7] (setting [10]), 82.1%; in assay [7] (setting [11]), 85.2%. Further, the Her2 level in assay [3] was 88% (inactive). Moreover, the differential viability (reversal) in assay [7] (H69AR cells + 2 uM doxorubicin) is 3.09% (inactive).

With `Nc1ccnn1C1CCNCC1`, the results for the inhibition in [1], in assay [8] and in assay [9] were 2% (inactive), -4.25% (inactive) and -2.06% (inactive), respectively. Further, the viability in assay [2] is 88.5%; in assay [4] it was 88.5% (inactive); in assay [5], 97% (inactive); in assay [6], 107% (inactive); in [7] (setting [10]) it was 102%; in assay [7] (setting [11]) it was 107%. In addition, in assay [3], the Her2 level is 105% (inactive). In assay [7] (H69AR cells + 2 uM doxorubicin), the differential viability (reversal) was 5.6% (inactive).
